Experimental data taken from ChEMBL document CHEMBL1129535, “Antitumor agents. 164. Podophenazine, 2'',3''-dichloropodophenazine, benzopodophenazine, and their 4 beta-p-nitroaniline derivatives as novel DNA topoisomerase II inhibitors” (J Med Chem, 1996).

How the values were obtained:
KB [1] = assay: Growth inhibitory activity (antiproliferative) against KB cell lines; format: functional, cell-based; settings: Homo sapiens
Method in brief: (§1)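 Cells (50 000 or 5000 per well) were seeded and left overnight. Compound was diluted from DMSO stocks into medium at 2× final and added in duplicate. After 2 days the cells were trypsinized and suspended in PBS with 0.5% trypan blue. Viable cells, those not staining blue, were counted by hemacytometer. IC50 was read graphically. KB/7d is an etoposide-selected multidrug-resistant subclone with reduced topoisomerase II.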

KB [2] = assay: Growth inhibitory activity (antiproliferative) against KB/7d cell lines; format: functional, cell-based; settings: Homo sapiens; method in brief: as §1
Nucleic Acid [3] = assay: Stimulation of in vitro Topoisomerase II-Linked DNA Complex Formation and Interference with Etoposide-Induced Cleavage at concentration 50 uM; format: functional
Method in brief: (§2)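 Buffer: 30 mM Tris-HCl pH 7.6, 60 mM KCl, 8 mM MgCl2, 3 mM ATP, 15 mM β-mercaptoethanol and 30 μg/mL BSA, with 4 U topoisomerase II. Reactions ran 30 min at 37 °C. Protein-linked DNA was K+/SDS-precipitated and counted (cpm), mean ± SD of 2–4 determinations.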

[4] = The differential toxicity ratio was defined as IC50(KB/7d)/IC50(KB); format: functional
Method in brief: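 The ratio IC50(KB/7d)/IC50(KB) uses IC50s from 2-day treatments scored by trypan-blue-excluding hemacytometer counts. KB/7d is an etoposide-selected subclone with reduced topoisomerase II.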

Nucleic Acid [5] = assay: Stimulation of in vitro Topoisomerase II-Linked DNA Complex Formation and Interference with Etoposide-Induced Cleavage at concentration 1 uM; format: functional; method in brief: as §2
Nucleic Acid [6] = assay: Stimulation of in vitro Topoisomerase II-Linked DNA Complex Formation and Interference with Etoposide-Induced Cleavage at concentration 100 uM; format: functional; method in brief: as §2

| Compound | IC50 (KB [1]) [µM] | IC50 (KB [2]) [µM] | cpm (Nucleic Acid [3]) | Ratio [4] | cpm (Nucleic Acid [5]) | cpm (Nucleic Acid [6]) |
| --- | --- | --- | --- | --- | --- | --- |
| COc1cc([C@@H]2c3cc4nc5ccccc5nc4cc3[C@H](O)[C@H]3COC(=O)[C@H]23)cc(OC)c1OC | 23.4 | 6.21 |  |  |  |  |
| COc1cc([C@@H]2c3cc(O)c(O)cc3[C@@H](Nc3ccc([N+](=O)[O-])cc3)[C@H]3COC(=O)[C@H]23)cc(OC)c1O | 0.42 | 16.6 | 661 | 39 |  |  |
| COc1cc([C@@H]2c3cc4c(cc3[C@@H](O[C@@H]3O[C@@H]5CO[C@@H](C)O[C@H]5[C@H](O)[C@H]3O)[C@H]3COC(=O)[C@H]23)OCO4)cc(OC)c1O [ETOPOSIDE] | 0.164 | 23.8 | 2460 | 145 | 216 | 1840 |
| COc1cc([C@@H]2c3cc4nc5cc(Cl)c(Cl)cc5nc4cc3[C@@H](Nc3ccc([N+](=O)[O-])cc3)[C@H]3COC(=O)[C@H]23)cc(OC)c1O | 0.48 | 10.6 | 103 | 22 | 105 | 101 |
| COc1cc([C@@H]2c3cc4nc5cc6ccccc6cc5nc4cc3[C@@H](Nc3ccc([N+](=O)[O-])cc3)[C@H]3COC(=O)[C@H]23)cc(OC)c1O | 6.63 |  |  |  |  |  |
| COc1cc([C@@H]2c3cc4nc5cc(Cl)c(Cl)cc5nc4cc3[C@H](O)[C@H]3COC(=O)[C@H]23)cc(OC)c1OC | 13.3 | 9.2 |  |  |  |  |
| COc1cc([C@@H]2c3cc4nc5ccccc5nc4cc3[C@@H](Nc3ccc([N+](=O)[O-])cc3)[C@H]3COC(=O)[C@H]23)cc(OC)c1O | 0.11 | 0.56 | 309 | 5 | 320 | 446 |
| COc1cc([C@@H]2c3cc4c(cc3[C@@H](Nc3ccc([N+](=O)[O-])cc3)[C@H]3COC(=O)[C@H]23)OCO4)cc(OC)c1O | 0.032 | 0.55 | 2930 | 17 KB 7d-1 |  |  |
